Six molecules from ChEMBL document CHEMBL1811853, “Design and evaluation of 3-aminopyrazolopyridinone kinase inhibitors inspired by the natural product indirubin” (Bioorg Med Chem, 2011) can be followed below.

Test [1] deals with MAP kinase-activated protein kinase 2 (Homo sapiens, UniProt P49137). The test can be described thus: Inhibition of MAPKAPK2 at 30 uM by microfluidic mobility shift assay. The essentials:
(§1)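 Single-concentration screen, singlicate, 30 uM final (diluted from 1 mM DMSO solutions), fluorescently tagged peptide substrate appropriate to each kinase, ATP at apparent Km for each protein. Phosphorylated and unphosphorylated peptides separated electrophoretically; conversion is the phosphorylated peak area over the sum of both peaks. No-inhibitor and no-ATP controls; H89 reference on each plate.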

In test [2] the target is Mitogen-activated protein kinase 3 (Homo sapiens) (UniProt P27361). The test can be described thus: Inhibition of ERK1 at 30 uM by microfluidic mobility shift assay. The essentials: as §1
Chain of Mitogen-activated protein kinase 3 (Homo sapiens) (P27361 whole entry): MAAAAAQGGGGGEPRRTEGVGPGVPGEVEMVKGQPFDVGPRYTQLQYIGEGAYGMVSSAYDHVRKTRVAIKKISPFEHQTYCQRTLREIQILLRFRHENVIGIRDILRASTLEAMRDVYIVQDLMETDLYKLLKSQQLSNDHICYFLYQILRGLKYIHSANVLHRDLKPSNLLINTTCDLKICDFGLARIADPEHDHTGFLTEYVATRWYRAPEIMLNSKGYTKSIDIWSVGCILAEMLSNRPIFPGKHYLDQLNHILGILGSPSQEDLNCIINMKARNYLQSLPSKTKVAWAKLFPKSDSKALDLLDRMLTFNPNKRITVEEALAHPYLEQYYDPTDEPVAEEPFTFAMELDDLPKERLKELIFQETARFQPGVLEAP
In test [3] the target is T1, Aurora kinase A (Homo sapiens) (UniProt O14965).
T1 sequence (whole entry): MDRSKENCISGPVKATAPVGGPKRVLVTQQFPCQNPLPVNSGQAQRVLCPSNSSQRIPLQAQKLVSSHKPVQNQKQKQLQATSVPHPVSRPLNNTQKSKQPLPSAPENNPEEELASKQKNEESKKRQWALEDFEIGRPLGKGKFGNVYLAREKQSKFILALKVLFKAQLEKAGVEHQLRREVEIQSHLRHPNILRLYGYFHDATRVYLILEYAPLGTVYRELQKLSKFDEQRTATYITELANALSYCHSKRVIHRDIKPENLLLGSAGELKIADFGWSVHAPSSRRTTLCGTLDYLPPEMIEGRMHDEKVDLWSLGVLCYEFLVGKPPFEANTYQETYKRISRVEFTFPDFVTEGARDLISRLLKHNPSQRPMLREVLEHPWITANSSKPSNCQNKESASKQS
The test can be described thus: Inhibition of AurA at 30 uM by microfluidic mobility shift assay. The essentials:
as §1

For test [4], the target named is Serine/threonine-protein kinase Chk2 (Homo sapiens, UniProt O96017). The experiment in a line: Inhibition of CHK2 at 30 uM by microfluidic mobility shift assay. The essentials:
as §1

For test [5], the target named is T2, MAP kinase-activated protein kinase 5 (Homo sapiens) (UniProt Q8IW41).
T2 sequence (whole entry): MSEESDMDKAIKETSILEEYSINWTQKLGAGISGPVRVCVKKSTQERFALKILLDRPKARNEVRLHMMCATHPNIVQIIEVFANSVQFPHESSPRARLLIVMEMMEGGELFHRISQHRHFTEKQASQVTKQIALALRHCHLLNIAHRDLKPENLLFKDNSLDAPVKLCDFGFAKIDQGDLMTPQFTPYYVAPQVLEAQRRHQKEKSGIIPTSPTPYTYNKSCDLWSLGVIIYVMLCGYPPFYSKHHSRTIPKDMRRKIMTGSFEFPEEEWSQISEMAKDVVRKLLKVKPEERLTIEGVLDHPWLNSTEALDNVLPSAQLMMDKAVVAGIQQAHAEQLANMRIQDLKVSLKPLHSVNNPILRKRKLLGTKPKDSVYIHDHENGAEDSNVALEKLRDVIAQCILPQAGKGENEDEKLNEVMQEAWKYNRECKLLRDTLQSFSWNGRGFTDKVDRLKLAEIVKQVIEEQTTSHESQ
The test can be described thus: Inhibition of PRAK1 at 30 uM by microfluidic mobility shift assay. The essentials:
as §1

The nature of test [6]: Inhibition of PKA at 30 uM by microfluidic mobility shift assay. The essentials:
as §1

Test [7] addresses Tyrosine-protein kinase Fyn (Homo sapiens, UniProt P06241). The test can be described thus: Inhibition of FYN at 30 uM by microfluidic mobility shift assay. The essentials:
as §1

Test [8] has as its target Proto-oncogene tyrosine-protein kinase Src (Homo sapiens, UniProt P12931). The test can be described thus: Inhibition of SRC at 30 uM by microfluidic mobility shift assay. The essentials:
as §1

Test [9] has as its target Tyrosine-protein kinase Lck (Homo sapiens, UniProt P06239). The experiment in a line: Inhibition of LCK at 30 uM by microfluidic mobility shift assay. The essentials:
as §1

Test [10] addresses Ribosomal protein S6 kinase alpha-5 (Homo sapiens) (UniProt O75582). The test can be described thus: Inhibition of MSK1 at 30 uM by microfluidic mobility shift assay. The essentials: as §1
Test [11] deals with RAC-alpha serine/threonine-protein kinase (Homo sapiens) (UniProt P31749). The test can be described thus: Inhibition of AKT1 at 30 uM by microfluidic mobility shift assay. The essentials:
as §1

Test [12] addresses RAC-beta serine/threonine-protein kinase (Homo sapiens) (UniProt P31751). The experiment in a line: Inhibition of AKT2 at 30 uM by microfluidic mobility shift assay. The essentials:
as §1

The target in test [13] is Mitogen-activated protein kinase 14 (Homo sapiens, UniProt Q16539). The experiment in a line: Inhibition of p38alpha at 30 uM by microfluidic mobility shift assay. The essentials: as §1
Chain of Mitogen-activated protein kinase 14 (Q16539 whole entry): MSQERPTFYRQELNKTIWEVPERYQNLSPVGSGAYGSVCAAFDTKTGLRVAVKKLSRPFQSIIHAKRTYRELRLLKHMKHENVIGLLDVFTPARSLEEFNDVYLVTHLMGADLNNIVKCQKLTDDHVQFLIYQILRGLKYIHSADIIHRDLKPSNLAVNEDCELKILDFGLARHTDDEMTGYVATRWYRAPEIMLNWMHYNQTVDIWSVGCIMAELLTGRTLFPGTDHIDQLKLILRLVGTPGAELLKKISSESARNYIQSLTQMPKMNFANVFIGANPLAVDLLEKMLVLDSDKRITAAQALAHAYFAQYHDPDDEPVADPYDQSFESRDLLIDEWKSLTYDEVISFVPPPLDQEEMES
Test [14] has as its target Ribosomal protein S6 kinase alpha-1 (Homo sapiens) (UniProt Q15418). The experiment in a line: Inhibition of RSK1 at 30 uM by microfluidic mobility shift assay. The essentials: as §1
Test [15] concerns the target Glycogen synthase kinase-3 beta (Homo sapiens) (UniProt P49841). The test can be described thus: Inhibition of GSK3B at 30 uM by microfluidic mobility shift assay. The essentials: as §1
Test [16] concerns the target Insulin receptor (Homo sapiens) (UniProt P06213). The experiment in a line: Inhibition of INSR at 30 uM by microfluidic mobility shift assay. The essentials:
as §1

The target of test [17] is Mitogen-activated protein kinase 1 (Homo sapiens) (UniProt P28482). The experiment in a line: Inhibition of ERK2 at 30 uM by microfluidic mobility shift assay. The essentials: as §1
Chain of Mitogen-activated protein kinase 1 (Homo sapiens) (P28482 whole entry): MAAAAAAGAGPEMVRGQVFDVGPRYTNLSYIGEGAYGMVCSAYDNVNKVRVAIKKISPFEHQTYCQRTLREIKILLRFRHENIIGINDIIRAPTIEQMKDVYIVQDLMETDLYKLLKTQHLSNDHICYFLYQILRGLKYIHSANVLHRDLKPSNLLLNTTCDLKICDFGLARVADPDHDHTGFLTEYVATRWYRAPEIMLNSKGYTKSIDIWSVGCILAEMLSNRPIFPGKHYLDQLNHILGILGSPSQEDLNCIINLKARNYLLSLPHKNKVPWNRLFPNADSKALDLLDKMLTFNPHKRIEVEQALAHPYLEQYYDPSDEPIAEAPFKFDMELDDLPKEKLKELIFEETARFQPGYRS
In test [18] the target is T3, Serine/threonine-protein kinase Chk1 (Homo sapiens) (UniProt O14757).
T3 sequence (whole entry): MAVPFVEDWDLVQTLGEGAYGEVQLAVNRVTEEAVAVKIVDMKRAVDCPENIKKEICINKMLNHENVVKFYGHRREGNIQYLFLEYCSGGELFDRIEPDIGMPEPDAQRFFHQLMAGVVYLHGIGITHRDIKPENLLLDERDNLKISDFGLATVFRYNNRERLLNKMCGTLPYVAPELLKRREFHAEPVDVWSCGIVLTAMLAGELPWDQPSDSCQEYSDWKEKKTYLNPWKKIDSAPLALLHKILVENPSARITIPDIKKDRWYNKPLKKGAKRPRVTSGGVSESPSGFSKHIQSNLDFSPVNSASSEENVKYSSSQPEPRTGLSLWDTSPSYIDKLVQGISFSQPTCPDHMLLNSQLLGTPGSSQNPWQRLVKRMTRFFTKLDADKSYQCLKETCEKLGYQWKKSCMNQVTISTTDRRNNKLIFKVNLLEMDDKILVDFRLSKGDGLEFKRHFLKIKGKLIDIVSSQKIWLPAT
The test can be described thus: Inhibition of CHK1 at 30 uM by microfluidic mobility shift assay. The essentials: as §1

Test [19] deals with Tyrosine-protein kinase Lyn (Homo sapiens, UniProt P07948). The test can be described thus: Inhibition of LYN at 30 uM by microfluidic mobility shift assay. The essentials:
as §1

In test [20] the target is Tyrosine-protein kinase ABL1 (Homo sapiens, UniProt P00519). The experiment in a line: Inhibition of ABL at 30 uM by microfluidic mobility shift assay. The essentials: as §1
Chain of Tyrosine-protein kinase ABL1 (P00519 whole entry): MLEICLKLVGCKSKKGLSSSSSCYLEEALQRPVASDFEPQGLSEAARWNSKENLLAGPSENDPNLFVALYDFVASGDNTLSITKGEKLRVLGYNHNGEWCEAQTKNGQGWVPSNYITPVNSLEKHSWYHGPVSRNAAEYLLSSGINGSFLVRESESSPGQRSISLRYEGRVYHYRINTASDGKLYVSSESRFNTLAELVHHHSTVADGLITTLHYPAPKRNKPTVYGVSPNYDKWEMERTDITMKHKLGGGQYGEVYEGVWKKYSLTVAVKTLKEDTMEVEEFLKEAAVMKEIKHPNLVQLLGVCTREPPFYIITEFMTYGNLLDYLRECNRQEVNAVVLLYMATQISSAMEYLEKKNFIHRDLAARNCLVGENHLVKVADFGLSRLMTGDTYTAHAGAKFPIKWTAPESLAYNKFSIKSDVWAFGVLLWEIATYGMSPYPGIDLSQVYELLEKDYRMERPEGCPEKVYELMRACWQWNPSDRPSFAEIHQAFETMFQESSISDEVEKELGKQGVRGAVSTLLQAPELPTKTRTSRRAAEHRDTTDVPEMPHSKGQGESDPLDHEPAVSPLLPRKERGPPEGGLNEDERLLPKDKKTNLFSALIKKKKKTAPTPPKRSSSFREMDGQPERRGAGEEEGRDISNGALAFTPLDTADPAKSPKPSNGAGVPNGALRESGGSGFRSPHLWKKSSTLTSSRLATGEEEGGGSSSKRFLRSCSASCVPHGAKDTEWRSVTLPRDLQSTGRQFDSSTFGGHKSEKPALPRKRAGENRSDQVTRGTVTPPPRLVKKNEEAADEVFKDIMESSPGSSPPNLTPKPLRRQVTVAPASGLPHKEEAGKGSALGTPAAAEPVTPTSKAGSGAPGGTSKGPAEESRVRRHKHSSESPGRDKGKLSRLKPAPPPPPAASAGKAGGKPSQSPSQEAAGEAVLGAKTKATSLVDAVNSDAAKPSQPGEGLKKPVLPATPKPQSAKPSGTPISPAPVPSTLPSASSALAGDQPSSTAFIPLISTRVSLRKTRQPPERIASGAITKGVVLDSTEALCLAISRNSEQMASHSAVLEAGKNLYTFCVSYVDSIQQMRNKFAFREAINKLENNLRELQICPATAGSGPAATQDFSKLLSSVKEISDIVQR
The target of test [21] is T4, Serine/threonine-protein kinase D2 (Homo sapiens) (UniProt Q9BZL6).
T4 sequence (whole entry): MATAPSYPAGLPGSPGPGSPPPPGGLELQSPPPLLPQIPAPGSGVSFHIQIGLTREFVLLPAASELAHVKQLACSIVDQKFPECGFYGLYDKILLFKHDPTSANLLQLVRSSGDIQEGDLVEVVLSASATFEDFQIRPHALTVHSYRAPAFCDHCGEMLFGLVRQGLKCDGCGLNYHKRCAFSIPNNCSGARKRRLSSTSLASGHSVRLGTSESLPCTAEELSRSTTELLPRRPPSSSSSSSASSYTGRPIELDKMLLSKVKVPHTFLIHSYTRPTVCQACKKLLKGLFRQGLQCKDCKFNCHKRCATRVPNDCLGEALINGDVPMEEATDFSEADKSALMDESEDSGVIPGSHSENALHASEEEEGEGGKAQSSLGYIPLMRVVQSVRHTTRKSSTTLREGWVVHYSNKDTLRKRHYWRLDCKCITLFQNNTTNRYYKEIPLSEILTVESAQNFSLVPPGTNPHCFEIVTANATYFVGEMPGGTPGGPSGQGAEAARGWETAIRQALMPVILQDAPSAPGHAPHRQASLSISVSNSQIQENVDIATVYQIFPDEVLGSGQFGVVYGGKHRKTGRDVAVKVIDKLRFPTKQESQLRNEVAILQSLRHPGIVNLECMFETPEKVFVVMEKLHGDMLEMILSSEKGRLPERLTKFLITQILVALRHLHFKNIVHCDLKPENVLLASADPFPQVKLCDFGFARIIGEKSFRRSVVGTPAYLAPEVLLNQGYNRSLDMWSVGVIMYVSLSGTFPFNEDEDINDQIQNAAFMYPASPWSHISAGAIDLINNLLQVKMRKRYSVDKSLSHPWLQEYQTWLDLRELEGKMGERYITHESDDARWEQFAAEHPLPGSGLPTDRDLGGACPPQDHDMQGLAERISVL
The experiment in a line: Inhibition of PKD2 at 30 uM by microfluidic mobility shift assay. The essentials:
as §1

Chain of RAC-beta serine/threonine-protein kinase (Homo sapiens) (P31751 whole entry): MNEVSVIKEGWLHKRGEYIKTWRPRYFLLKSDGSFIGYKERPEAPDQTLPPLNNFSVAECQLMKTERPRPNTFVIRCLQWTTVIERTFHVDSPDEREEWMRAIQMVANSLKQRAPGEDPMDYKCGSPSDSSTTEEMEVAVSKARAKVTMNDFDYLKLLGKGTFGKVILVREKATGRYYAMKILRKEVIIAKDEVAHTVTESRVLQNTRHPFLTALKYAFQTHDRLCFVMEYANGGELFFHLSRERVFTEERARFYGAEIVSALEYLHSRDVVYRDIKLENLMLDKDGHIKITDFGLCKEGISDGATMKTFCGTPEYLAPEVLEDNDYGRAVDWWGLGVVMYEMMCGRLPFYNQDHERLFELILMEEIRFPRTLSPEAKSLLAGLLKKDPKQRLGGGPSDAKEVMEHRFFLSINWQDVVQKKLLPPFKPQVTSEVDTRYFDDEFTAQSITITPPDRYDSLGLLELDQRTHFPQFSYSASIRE
Chain of Glycogen synthase kinase-3 beta (Homo sapiens) (P49841 whole entry, looked up): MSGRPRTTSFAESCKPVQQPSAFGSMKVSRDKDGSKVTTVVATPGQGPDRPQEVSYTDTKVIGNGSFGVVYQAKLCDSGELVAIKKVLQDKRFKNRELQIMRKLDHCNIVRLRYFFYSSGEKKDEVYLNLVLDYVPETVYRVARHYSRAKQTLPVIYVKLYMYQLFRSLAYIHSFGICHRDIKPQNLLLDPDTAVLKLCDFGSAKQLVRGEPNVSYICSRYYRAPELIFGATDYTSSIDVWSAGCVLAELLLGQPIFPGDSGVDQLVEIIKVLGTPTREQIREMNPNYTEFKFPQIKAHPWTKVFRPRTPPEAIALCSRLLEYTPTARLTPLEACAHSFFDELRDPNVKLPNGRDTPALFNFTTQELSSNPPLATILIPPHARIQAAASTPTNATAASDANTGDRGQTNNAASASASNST
Chain of Tyrosine-protein kinase Fyn (P06241 2-537 limits assumed): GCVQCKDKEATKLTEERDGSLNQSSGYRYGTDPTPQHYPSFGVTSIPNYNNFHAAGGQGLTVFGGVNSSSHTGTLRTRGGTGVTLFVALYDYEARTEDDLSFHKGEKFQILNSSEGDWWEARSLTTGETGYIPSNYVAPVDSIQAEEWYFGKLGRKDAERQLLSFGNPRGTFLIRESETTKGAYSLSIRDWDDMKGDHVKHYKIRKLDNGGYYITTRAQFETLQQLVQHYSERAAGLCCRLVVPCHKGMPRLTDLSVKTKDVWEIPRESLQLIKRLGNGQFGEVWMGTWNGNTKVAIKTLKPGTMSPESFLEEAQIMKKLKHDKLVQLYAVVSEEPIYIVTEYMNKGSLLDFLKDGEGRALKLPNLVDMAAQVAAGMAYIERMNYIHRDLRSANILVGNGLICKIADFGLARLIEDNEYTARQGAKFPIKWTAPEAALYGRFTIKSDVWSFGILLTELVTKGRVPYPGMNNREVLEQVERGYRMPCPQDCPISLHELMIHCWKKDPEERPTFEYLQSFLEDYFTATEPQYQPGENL
Chain of MAP kinase-activated protein kinase 2 (P49137 whole entry, looked up): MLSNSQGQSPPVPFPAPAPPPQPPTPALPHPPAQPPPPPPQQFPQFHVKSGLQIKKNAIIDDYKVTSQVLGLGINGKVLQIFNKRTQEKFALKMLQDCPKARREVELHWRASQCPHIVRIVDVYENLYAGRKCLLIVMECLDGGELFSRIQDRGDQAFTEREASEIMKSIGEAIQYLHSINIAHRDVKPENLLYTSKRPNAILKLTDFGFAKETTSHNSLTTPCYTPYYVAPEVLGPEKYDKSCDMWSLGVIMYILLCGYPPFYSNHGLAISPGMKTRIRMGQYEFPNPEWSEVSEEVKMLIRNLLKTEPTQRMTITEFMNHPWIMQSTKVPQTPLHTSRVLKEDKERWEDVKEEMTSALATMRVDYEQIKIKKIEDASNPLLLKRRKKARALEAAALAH
Chain of Proto-oncogene tyrosine-protein kinase Src (P12931 2-536 limits assumed): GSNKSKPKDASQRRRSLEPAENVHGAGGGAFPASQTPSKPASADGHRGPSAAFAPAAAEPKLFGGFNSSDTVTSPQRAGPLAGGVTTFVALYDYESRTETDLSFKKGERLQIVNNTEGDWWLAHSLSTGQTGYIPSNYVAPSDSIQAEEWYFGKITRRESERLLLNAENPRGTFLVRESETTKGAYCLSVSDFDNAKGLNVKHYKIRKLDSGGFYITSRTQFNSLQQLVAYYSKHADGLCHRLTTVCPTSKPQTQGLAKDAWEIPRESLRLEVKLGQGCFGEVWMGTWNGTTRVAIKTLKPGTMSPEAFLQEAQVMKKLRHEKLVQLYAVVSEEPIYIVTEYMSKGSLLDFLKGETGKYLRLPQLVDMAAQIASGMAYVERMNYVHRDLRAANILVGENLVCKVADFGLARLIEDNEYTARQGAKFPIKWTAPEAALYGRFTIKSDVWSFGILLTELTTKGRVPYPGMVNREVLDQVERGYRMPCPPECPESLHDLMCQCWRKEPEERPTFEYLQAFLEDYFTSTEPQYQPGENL

Regarding `Cc1cc2[nH]ncc2c(=O)[nH]1`, the inhibition in [1] worked out at 11%; in test [2], 4%; in test [3] it was 13%; in test [4], 12%; in [5], 1%; in test [6], 8%. The inhibition in test [7] is 4%; in [8], 5%; in [9], 11%; in test [10] it was 2%; in [11], 2%; in [12] it was 1%. In addition, the inhibition in test [13] was -5%; in test [14], -3%; in [15], 13%; in test [16], 2%; in [17] it was 0%; in [18], 2%. In addition, the inhibition in test [19] was 5%; in test [20], 4%.
In the case of `O=S(=O)(NCCNC/C=C/c1ccc(Br)cc1)c1cccc2cnccc12`, the inhibition is 41% in test [1]; 71% in [3]; 37% in test [5]; 100% in [6]; 18% in test [8]; 5% in test [13]. Further, the inhibition in test [15] was determined as 10%; in test [16], 3%; in [20], 8%.
In the case of `Cc1cc2[nH]nc(N)c2c(N2CCOCC2)n1`, the inhibition in test [1] amounted to 1%; in test [2] it was 15%; in test [3], 72%; in test [4], 23%; in [5] it was 5%; in test [6], 71%. Moreover, the inhibition in test [7] was 43%; in test [8], 45%; in [9] it was 44%; in [10], 74%; in test [11] it was 17%; in [12] it was 7%. Further, the inhibition in test [13] is -3%; in [14], 30%; in test [15] it was 73%; in test [16], 0%; in [17], 7%; in [18] it was 13%. Besides, the results for the inhibition in test [19] and in [20] were 51% and 24%, respectively.
For `Nc1c2cnc(-c3ccccc3)cc2nn1-c1ccccc1`, the inhibition in test [1] was determined as 1%; in [2], 5%; in test [3] it was 3%; in test [4], 7%; in test [5] it was 2%; in [6], 4%. Further, the inhibition in test [7] was 13%; in [8], 9%; in test [9] it was 13%; in test [10], -2%; in test [11], -1%; in [12], 3%. Further, the inhibition in [13] is 55%; in test [14], -3%; in [15] it was 4%; in [16], 3%; in [17], 1%; in test [18], 6%. Besides, the inhibition is 29% in test [19] and 19% in [20].
On to `Cc1cc2c(c(N)nn2C)c(N2CCCCC2)n1`, for which the inhibition worked out at 7% in [1]; 13% in test [2]; 41% in test [3]; 4% in test [4]; 16% in test [21]; 17% in test [5]. The inhibition in [6] was found to be 6%; in [7], 8%; in [8], 4%; in test [9] it was 6%; in test [10], 7%; in test [11], 6%. For the same molecule, the inhibition is 0% in test [12]; 4% in test [13]; 23% in [14]; 8% in test [15]; -2% in test [16]; 1% in [17]. Further, the results for the inhibition in test [19] and in test [20] were 11% and 19%, respectively.
For `Cc1cc2[nH]nc(N)c2cn1`, the inhibition in test [1] came to 7%; in [2], 8%; in test [3], 31%; in [4] it was 7%; in test [21], 25%; in [5], 13%. Besides, the inhibition in test [6] is 19%; in test [7], 3%; in [8], 6%; in test [9] it was 6%; in test [10] it was 13%; in [11], -1%. Moreover, the inhibition in [12] was -3%; in test [13], 2%; in [14], 11%; in test [15] it was 9%; in test [16] it was 5%; in [17] it was 4%. In addition, the inhibition in test [19] amounted to 8%; in [20], 11%.

The inhibition is the change of the read-out against control, counted positive when it falls.
